Source: PubChem BioAssay (Broad Institute)
A selection: hits, their analogues and other compounds. The true share with any hit is near 2.8%.
dFosB act = activators of delta FosB homodimer, primary screen, biochemical, fluorescence polarization, TAMRA-CDK5 oligo, single point; Protein FosB (Mus musculus), P13346; purified delta FosB; percent of positive-control signal above neutral wells; activation, % at 25 µM; hit rate 0.99% among 340,000;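 active = mean activation above about 17%, with every replicate also reaching it, limit read from the data, passing the limit was not always enough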
CAL PDZ FP-1 = untagged CAL PDZ binding inhibitors, primary screen, biochemical, fluorescence polarization, HTS. Golgi-associated PDZ and coiled-coil motif-containing protein (Homo sapiens), Q9HD26. purified CAL PDZ, TMR-peptide fluorescence polarization, 1 h. inhibition, % at 24.9 µM. hit rate 0.92% among 300,000;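 active = mean inhibition of at least 30% with at least half of replicates also reaching 30%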;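 note: 0% = DMSO neutral control and 100% = excess unlabeled competitor peptide PRC23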
SR-BI uptake up = activators of SR-BI mediated DiI-HDL uptake, primary screen, ldlA[mSR-BI] CHO cells, DiI fluorescence. 3 h; 100 = double the neutral-control signal. activation, % at 12.5 µM. hit rate 0.096% among 320,000. AID 504775, 2011;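 active = mean replicate activation of at least 60% and every replicate at or above 60%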;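 note: 0% = median plate neutral-control signal and 100% = twice that signal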
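System: CHO ldlA[mSR-BI] cells / Medium: HEPES-buffered (25 mM, pH 7.4) F12 plus 0.5% BSA / Probe or stimulus: labelled HDL, 10 µg/mL / Doses: single compound concentration, delivered by pin transfer / Schedule: 3 h, 37 °C / Measured by: DiI fluorescence, bottom read / Measure: cell-associated DiI fluorescence as measure of HDL uptake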
SR-BI HDL uptake = inhibitors of SR-BI mediated HDL lipid uptake, primary screen, ldlA[mSR-BI] cells, fluorescence, single point. Scavenger receptor class B member 1 (Mus musculus), Q61009. ldlA[mSR-BI] CHO cells, DiI-HDL uptake fluorescence, 3 h. inhibition, % at 12.5 µM. hit rate 0.96% among 320,000;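 active = mean replicate inhibition of at least 70% and a set share of replicates each scoring 70 or more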;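 note: 0% = median of neutral control wells and 100% = median of positive control wells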
Target sequence (Q61009 whole entry, looked up): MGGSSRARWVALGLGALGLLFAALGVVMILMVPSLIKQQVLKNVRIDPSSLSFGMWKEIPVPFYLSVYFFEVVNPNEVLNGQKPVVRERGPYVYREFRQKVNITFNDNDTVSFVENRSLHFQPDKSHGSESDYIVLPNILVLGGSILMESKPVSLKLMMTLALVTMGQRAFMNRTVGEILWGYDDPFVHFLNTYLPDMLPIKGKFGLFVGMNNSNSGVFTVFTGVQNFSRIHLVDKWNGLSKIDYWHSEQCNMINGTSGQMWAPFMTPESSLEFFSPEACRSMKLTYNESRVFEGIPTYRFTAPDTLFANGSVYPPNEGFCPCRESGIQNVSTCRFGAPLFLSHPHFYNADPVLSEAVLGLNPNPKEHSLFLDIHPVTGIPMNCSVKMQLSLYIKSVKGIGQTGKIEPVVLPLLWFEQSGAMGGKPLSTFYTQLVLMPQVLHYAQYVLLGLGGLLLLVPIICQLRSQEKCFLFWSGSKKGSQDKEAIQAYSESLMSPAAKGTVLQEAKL
CAL PDZ FP-2 = CAL PDZ peptide-binding inhibitors, primary screen, biochemical, fluorescence polarization, Cer-tagged CAL PDZ, HTS | Golgi-associated PDZ and coiled-coil motif-containing protein (Homo sapiens), Q9HD26 | purified CAL PDZ, TMR-peptide fluorescence polarization, 1 h | inhibition, % at 20 µM | hit rate 0.02% among 330,000;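 active = highest replicate inhibition of at least 40%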;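 note: plate controls were DMSO neutral control wells for no effect and unlabeled competitor peptide control wells for full effect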
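Material – purified CerCALP PDZ construct · Detection – FP readout, S and P plane fluorescence · Measure – percent inhibition from loss of millipolarization · Controls – unlabelled peptide for full inhibition, DMSO wells as neutral · Probe or stimulus – TMR-labelled reporter peptide T*-PRC34 bound in PDZ groove · Times – 1 h at RT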
Starred values were filed as active, the others as inactive; ? = inconclusive; / = no result given; + = active, no number.

SMILES | dFosB act | CAL PDZ FP-1 | SR-BI uptake up | SR-BI HDL uptake | CAL PDZ FP-2
Cn1c(=O)c2nc(-c3ccccc3)c(-c3ccccc3)nc2n(C)c1=O | -0.3 | 65.8* | -11.9 | 11.9 | -6.1
Cc1ccc(Nc2c(-c3ccccn3)nc3cccc(C)n23)cc1 | 15.9 | -18.4 | / | / | 0.4
CCOc1nc2cnccc2n(CC(=O)Nc2ccccc2C(=O)OC)c1=O | -3.5 | -0.4 | 4.0 | -4.0 | -2.3
O=C(Nc1ccc(Cl)c(S(=O)(=O)N2CCOCC2)c1)c1ccc2c(c1)OCCO2 | -12.4 | 3.8 | -72.4 | 72.4* | -2.2
O=C1Nc2ccc(Br)cc2/C1=C/C(=O)c1ccc2c(c1)OCO2 | -9.3 | -4.1 | -75.0 | 75.0* | 0.5
CCOC(=O)N1CCN(C(=O)c2ccc3c(=O)n(-c4ccc(OC)cc4)c(=S)[nH]c3c2)CC1 | 1.3 | / | 14.5 | -14.5 | -0.4
COc1ccccc1NS(=O)(=O)c1ccc(C(=O)N2CC(C)OC(C)C2)cc1 (centres undefined) | -3.4 | / | -6.2 | 6.2 | 0.0
CCCOc1cccc(-c2nn(-c3ccccc3)cc2/C=C(\C#N)C(=O)NCCCn2ccnc2)c1 | -1.5 | -3.9 | -3.9 | 3.9 | -3.1
CC1C(=O)C(C)C(c2cc(Br)ccc2O)NC1c1cc(Br)ccc1O (centres undefined) | ? | 2.6 | -82.6 | 82.6* | 2.1
Cc1ccc(CSc2ccc(S(=O)(=O)N3CCCC3)cn2)cc1 | -4.1 | 71.0* | 6.3 | -6.3 | -0.6
O=C(Cn1cccc1C(=O)c1ccccc1)NCc1ccccc1Cl | -4.7 | + | -4.0 | 4.0 | -0.5
S=C(NNc1ccnc2cc(Cl)ccc12)Nc1ccccc1Cl | 0.1 | -0.1 | -89.1 | 89.1* | -4.0
COC(=O)C1CCN(C(=O)c2cc3c(=O)n4cccc(C)c4nc3n2Cc2ccccc2)CC1 | -3.1 | -1.1 | -3.5 | 3.5 | -1.7
CCOC(=O)C1CCN(C(=O)CCS(=O)(=O)c2ccc3c(c2)CCN3C(C)=O)CC1 | -6.0 | -4.5 | -7.2 | 7.2 | -0.5
CC12CCC(C(=O)N(CSC(=S)N/N=C\c3ccccc3O)C1=O)C2(C)C (centres undefined) | -12.4 | 1.6 | -104.2 | 104.2* | -0.4
COC(=O)c1cn(C(=O)c2cccc(Br)c2)c2ccccc12 | 0.0 | 8.9 | -6.5 | 6.5 | -0.4
Cc1ccc(C)c(Nc2cc(C)nc3ncnn23)c1 | -1.8 | / | 192.1* | -192.1 | -0.8
CC(C)(C)N(Cc1ccccc1)C(=O)COC(=O)c1ccc(S(=O)(=O)N2CCOCC2)cc1 | -11.5 | 39.1* | 2.4 | -2.4 | -0.4
C=CCN(C(=O)c1csnn1)C(C(=O)NCc1ccccc1)c1ccccc1F (centres undefined) | -0.4 | -4.2 | 32.9 | -32.9 | -0.1
COc1ccc(/C=C/C(=O)N2CCC(C(N)=O)CC2)cc1S(=O)(=O)N1CCOCC1 | 0.9 | -2.4 | 15.8 | -15.8 | -1.7
O=C(Nc1cccc2ccccc12)/C(=C\c1cccc([N+](=O)[O-])c1)NC(=O)c1cccs1 | -1.1 | -1.1 | -31.7 | 31.7 | -0.6
CCOc1ccc(-c2c(C(=O)N/N=C/c3ccccc3)nnn2-c2nonc2N)cc1 | 1.2 | -5.1 | -74.1 | 74.1* | 0.0
Cc1nnc(N2CCC(C(=O)NC3CCC(C)CC3)CC2)c2nn(-c3ccc(Cl)cc3)c(C)c12 (centres undefined) | -0.5 | 10.0 | -88.1 | 88.1* | -0.9
Cc1cccc(C(=O)OCC(=O)N2CCc3ccccc3C2)c1O | -18.7 | -3.4 | -9.3 | 9.3 | -6.4
CN1CCS/C1=C/C=C1\SC(=S)N(CC(=O)O)C1=O | -0.2 | -1.6 | 7.6 | -7.6 | -1.4
SMILES | dFosB act | CAL PDZ FP-1 | SR-BI uptake up | SR-BI HDL uptake | CAL PDZ FP-2
COc1ccc(Cl)cc1NC(=O)c1nnn(CC(=O)Nc2ccc(C)c(C)c2)c1N | 125.0* | / | 14.9 | -14.9 | 0.7
COc1ccc(Cl)cc1NC(=O)CN(C)Cc1cccs1 | -16.0 | -1.4 | -71.6 | 71.6* | -3.2
CC(CNS(=O)(=O)c1ccc2c(c1)CC(=O)N2C)c1ccccc1 (centres undefined) | -10.0 | -0.5 | -0.8 | 0.8 | -1.1
O=C(NCCNCCO)C1(C(F)(F)F)C/C(=C\CCO)CCCO1 (centres undefined) | -3.2 | -0.4 | 4.4 | -4.4 | -0.8
Cc1cccc(NC(=O)CCS(=O)(=O)c2ccccc2)c1 | 2.6 | 62.2* | 30.5 | -30.5 | -3.0
COc1ccc(-n2nc3c(c2NC(=O)c2ccc(S(=O)(=O)N4CCOCC4)cc2)CS(=O)C3)cc1 (centres undefined) | -5.4 | 0.5 | 68.3* | -68.3 | -2.2
Cc1ccc(NC(=O)/C(C#N)=C(\N)C(Cl)(Cl)Cl)nc1 | -34.0 | -3.1 | 9.9 | -9.9 | 0.6
CCOC(=O)N1CCN(C(=O)c2cc3ccc(OC)cc3[nH]2)CC1 | -8.7 | -2.2 | -10.2 | 10.2 | 0.8
CCOc1ccccc1C(=O)NCC(=O)OCC(=O)N1C(C)CCCC1C (centres undefined) | -3.9 | -1.3 | -26.6 | 26.6 | -0.4
COc1ccc(CCNC(=O)C2CCCN(c3nc4ccccc4s3)C2)cc1OC (centres undefined) | -2.8 | -6.4 | -79.3 | 79.3* | -3.0
Cc1ccc(-c2ccc(/C=N/NC(N)=S)o2)cc1 | -3.7 | 1.6 | -95.6 | 95.6* | -0.2
Cc1nnc(SCC(=O)NC2CCS(=O)(=O)C2)n1Cc1ccccc1 (centres undefined) | -1.2 | -1.8 | 65.9* | -65.9 | -2.2
O=C1C2C3CC(C(Br)C3Br)C2C(=O)N1c1ccccn1 (centres undefined) | 0.1 | 44.1* | 28.1 | -28.1 | -0.7
COc1cc(OC)cc(-c2c(C#Cc3ccsc3)c3cc(-c4cccc5[nH]ccc45)ccc3n2C)c1 | 17.9* | 1.5 | -17.1 | 17.1 | 0.0
O=C1NC2(CCCCCC2)C(=O)N1Cc1cccc([N+](=O)[O-])c1 | 1.9 | -5.9 | -24.3 | 24.3 | -0.8
COCCN(C(=O)c1ccc(-c2ccc([N+](=O)[O-])cc2)o1)c1c(N)n(CC(C)C)c(=O)[nH]c1=O | -6.2 | -2.4 | -10.0 | 10.0 | -0.6
COc1cc2c(cc1OC)C(c1cc3ccc(C)cc3[nH]c1=O)N(C(=O)c1ccco1)CC2 (centres undefined) | -7.6 | 40.6* | 4.1 | -4.1 | -2.1
Cc1nc(C)c(-c2nnc(-c3ccc(C(C)(C)C)cc3)o2)cc1C(=O)NN | 1.6 | -2.4 | -80.6 | 80.6* | -0.6
COc1ccc([C@@H](OC)[C@@]2(Cc3ccc(O)cc3)N=C(N)N(C)C2=O)cc1 | 1.7 | -0.6 | -5.5 | 5.5 | -1.4
N#Cc1sc2nc(N3CCCCC3)c3c(c2c1N)CCCC3 | -5.9 | -1.0 | -73.9 | 73.9* | -0.5
Oc1ccccc1Nc1nc(NCc2ccccc2)c2ccccc2n1 | 84.2* | -2.3 | -23.9 | 23.9 | -3.8
CCN1CCN(c2ncc3c(n2)CC(c2cc(OC)c(OC)c(OC)c2)CC3=O)CC1 (centres undefined) | 3.5 | 49.6* | 1.4 | -1.4 | -0.6
Cc1cc(C)cc(OCC(=O)Nc2cnn(CCCC(=O)O)c2)c1 | -5.4 | 0.2 | -3.5 | 3.5 | -1.7
